In ChEMBL document CHEMBL4428078, “Discovery of S3-Truncated, C-6 Heteroaryl Substituted Aminothiazine β-Site APP Cleaving Enzyme-1 (BACE1) Inhibitors” (J Med Chem, 2016):

Experiments:
[1] = biological target: Beta-secretase 1 (Homo sapiens, UniProt P56817); assay: Inhibition of BACE1 in human H4 cells expressing swedish mutant APP751 assessed as reduction in amyloid beta level measured after 19 hrs; format: cell-based
[2] = Ratio of drug level in brain to plasma of mouse at 30 mg/kg, po measured at 3 hrs post dose; format: ADME, organism-based; conditions: read-out: BPR
Summary of the method: (§1)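 Young mice given a single oral dose of 30 mg/kg. Total brain and plasma drug levels were measured 3 h post-dose and the brain/plasma ratio derived.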

[3] = system: Rattus norvegicus; assay: In vivo inhibition of BACE1 in po dosed rat assessed as reduction in total amyloid beta level in brain measured after 5 hrs by ELISA relative to control
[4] = Metabolic stability in human liver microsomes assessed as compound remaining at 0.5 uM measured after 10 mins; format: ADME, Microsome; conditions: read-out: Stability
Summary of the method: (§2)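 Test compound at 0.5 µM incubated 10 min with mouse, rat or human liver microsomes. Read-out is percent of parent compound remaining.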

[5] = Drug uptake in mouse brain at 30 mg/kg, po measured after 3 hrs; format: ADME, organism-based; conditions: read-out: Drug uptake; summary of the method: as §1
[6] = system: Rattus norvegicus; assay: In vivo inhibition of BACE1 in po dosed rat assessed as reduction in brain amyloid beta42 level measured after 5 hrs by ELISA relative to control
[7] = Metabolic stability in rat liver microsomes assessed as compound remaining at 0.5 uM measured after 10 mins; format: ADME, Microsome; conditions: read-out: Stability; summary of the method: as §2
[8] = Metabolic stability in mouse liver microsomes assessed as compound remaining at 0.5 uM measured after 10 mins; format: ADME, Microsome; conditions: read-out: Stability; summary of the method: as §2
[9] = system: Rattus norvegicus; assay: In vivo inhibition of BACE1 in po dosed rat assessed as reduction in brain amyloid beta40 level measured after 5 hrs by ELISA relative to control
[10] = system: Mus musculus; assay: In vivo inhibition of BACE1 in mouse assessed as reduction in brain amyloid beta level at 30 mg/kg, po measured after 3 hrs by ELISA relative to control; format: functional
Summary of the method: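 Young mice dosed orally at 30 mg/kg. Brain Aβ was measured 3 h post-dose and expressed as percent reduction.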

[11] = Plasma concentration in mouse at 30 mg/kg, po measured after 3 hrs; format: ADME, organism-based; summary of the method: as §1

Sequence of Beta-secretase 1 (P56817 whole entry): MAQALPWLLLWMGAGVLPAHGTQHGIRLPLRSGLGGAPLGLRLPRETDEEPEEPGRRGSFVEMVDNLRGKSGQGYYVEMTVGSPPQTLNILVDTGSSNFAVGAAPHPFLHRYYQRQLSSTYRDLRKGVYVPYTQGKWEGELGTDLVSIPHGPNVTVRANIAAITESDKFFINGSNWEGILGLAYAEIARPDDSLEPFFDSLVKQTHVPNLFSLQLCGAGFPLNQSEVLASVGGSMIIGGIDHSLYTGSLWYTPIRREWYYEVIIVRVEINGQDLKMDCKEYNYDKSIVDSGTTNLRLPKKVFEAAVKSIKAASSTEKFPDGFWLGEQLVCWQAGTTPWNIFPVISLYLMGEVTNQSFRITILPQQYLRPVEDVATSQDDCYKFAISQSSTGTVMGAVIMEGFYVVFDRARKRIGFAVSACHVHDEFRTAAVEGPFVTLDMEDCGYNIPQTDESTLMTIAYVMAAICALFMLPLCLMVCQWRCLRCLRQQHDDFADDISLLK

Row | IC50 [1] [nM] | Kp at 3 h [2] | remaining at 10 min, 0.5 µM [4] [%] | concentration at 3 h [5] [µM] | remaining at 10 min, 0.5 µM [7] [%] | remaining at 10 min, 0.5 µM [8] [%] | concentration at 3 h [11] [µM] | SMILES | inhibition [3] | inhibition [6] | inhibition [9] | inhibition in vivo at 30 mg/kg [10] [%]
1 | 150 | 0.75 | 24 | 3.6 | 78 | 72 | 4.8 | Cc1noc(C)c1[C@@H]1C[C@@](C)(c2ccc(F)cc2F)N=C(N)S1 | Dose-dependent effect | Dose-dependent effect | Dose-dependent effect | 62
2 | 250 | – | 21 | – | 59 | 41 | – | CCc1noc(C)c1[C@@H]1C[C@@](C)(c2ccc(F)cc2F)N=C(N)S1 | – | – | – | –
3 | 180 | – | 17 | – | 5 | 6 | – | Cc1onc(-c2cccnc2)c1[C@@H]1C[C@@](C)(c2ccc(F)cc2F)N=C(N)S1 | – | – | – | –
4 | 160 | – | 38 | – | 13 | 12 | – | Cc1onc(-c2ccccc2)c1[C@@H]1C[C@@](C)(c2ccc(F)cc2F)N=C(N)S1 | – | – | – | –
5 | 410 | – | 45 | – | 88 | 53 | – | Cc1noc(-c2ccc(F)cc2)c1[C@@H]1C[C@@](C)(c2ccc(F)cc2F)N=C(N)S1 | – | – | – | –
6 | – | 0.08 | – | 0.58 | – | – | 7.4 | Cc1noc(C)c1[C@@H]1C[C@@](C)(c2cc(-c3cncnc3)c(F)cc2F)N=C(N)S1 | – | – | – | –
7 | 480 | – | 86 | – | 81 | 78 | – | Cc1noc(C)c1[C@@H]1C[C@@](C)(c2ccccc2)N=C(N)S1 | – | – | – | –
8 | 230 | – | 39 | – | 20 | 6 | – | Cc1noc(-c2ccccc2)c1[C@@H]1C[C@@](C)(c2ccc(F)cc2F)N=C(N)S1 | – | – | – | –
